Laboratory results published in ChEMBL document CHEMBL1629504, “Synthesis, antitrichinnellosis and antiprotozoal activity of some novel thieno[2,3-d]pyrimidin-4(3H)-ones containing benzimidazole ring” (2010).
The source made the active and inactive calls. No cut-off for these calls is given here.

Experiments:
Trichinella spiralis [1] = experiment: Antitrichinellosis activity against Trichinella spiralis assessed as parasites viability at 5 ug/ml after 24 hrs by stereomicroscopy; format: functional
How it was run: (§1)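 Encapsulated larvae, 100 per 1 ml physiological solution (Campbell's method), exposed to compound dissolved in DMSO at 5 µg/ml; incubated in a humid thermostatted chamber at 37 °C. Larval vitality checked by stereomicroscopy at 24 and 48 h.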

Trichinella spiralis [2] = experiment: Antitrichinellosis activity against Trichinella spiralis assessed as parasites viability at 5 ug/ml after 48 hrs by stereomicroscopy; format: functional; how it was run: as §1
Paramecium caudatum = experiment: Antiprotozoal activity against Paramecium caudatum assessed as parasites viability at 1 ug/ml after 15-20 mins by stereomicroscopy; format: functional
How it was run: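 Paramecia from dry-hay maceration culture; 2–3 drops of culture added to a drop of compound in DMSO (1 µg/ml) in a Petri dish. Motility and cell integrity followed stereomicroscopically over minutes after addition.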

Giardia muris = experiment: Antiprotozoal activity against Giardia muris infected in white mouse assessed as presence of cysts in mouse faeces at 0.5 ug/ml, po after 5 days by microscopy; format: functional, organism-based; details: Feces
How it was run: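 Infected white mice (five per group) dosed p.o. once daily by thin metal oesophageal probe, 0.5 µg/ml pro die as 0.5 ml DMSO solution, for 5 days; untreated and DMSO-only control groups. After the course, faeces stained with Lugol's solution and examined microscopically for cysts.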

With `O=c1[nH]c(CCSc2nc3ccccc3n2[N+](=O)[O-])nc2sc3c(c12)CCCC3` the Efficacy (Trichinella spiralis [1]) was 90.1%, the Efficacy (Trichinella spiralis [2]) was 90.1% and the Activity (Paramecium caudatum) was “Active”. The Activity (Giardia muris) was “Active”.
In the case of `O=c1[nH]c(CCn2cnc3cc([N+](=O)[O-])ccc32)nc2sc3c(c12)CCCC3`, the Efficacy (Trichinella spiralis [1]) is reported as 95.05%, the Efficacy (Trichinella spiralis [2]) is reported as 95.05% and the Activity (Paramecium caudatum) is reported as “Active”. The Activity (Giardia muris) was “Active”.
`Cn1c(SCCc2nc3sc4c(c3c(=O)[nH]2)CCCC4)nc2ccccc21` was tested, and the Efficacy (Trichinella spiralis [1]) was 40.05%, the Efficacy (Trichinella spiralis [2]) was 89.9% and the Activity (Paramecium caudatum) was “Active”. For the same compound, the Activity (Giardia muris) was “Active”.
In the case of `CCOC(=O)c1sc2nc(CCSc3nc4ccccc4n3CC)[nH]c(=O)c2c1C`, the Efficacy (Trichinella spiralis [1]) is reported as 39.07%, the Efficacy (Trichinella spiralis [2]) is reported as 59.75% and the Activity (Paramecium caudatum) is reported as “Active”. For the same compound, the Activity (Giardia muris) was “Active”.
With `CCOC(=O)c1sc2nc(CCn3cnc4ccccc43)[nH]c(=O)c2c1C` the Efficacy (Trichinella spiralis [1]) was 79.8%, the Efficacy (Trichinella spiralis [2]) was 85.3% and the Activity (Paramecium caudatum) was “Active”. The Activity (Giardia muris) was “Active”.
With `CCOC(=O)c1sc2nc(CCSc3nc4cc([N+](=O)[O-])ccc4[nH]3)[nH]c(=O)c2c1C` the Efficacy (Trichinella spiralis [1]) was 50%, the Efficacy (Trichinella spiralis [2]) was 80.05% and the Activity (Paramecium caudatum) was “Active”. For the same compound, the Activity (Giardia muris) was “Active”.
For `CCCSc1ccc2[nH]c(NC(=O)OC)nc2c1` [ALBENDAZOLE], the Efficacy (Trichinella spiralis [1]) was 10.6% and the Efficacy (Trichinella spiralis [2]) was 14.8%.
`CCCn1c(SCCc2nc3sc4c(c3c(=O)[nH]2)CCCC4)nc2ccccc21` was tested, and the Efficacy (Trichinella spiralis [1]) was 84.8%, the Efficacy (Trichinella spiralis [2]) was 90.05% and the Activity (Paramecium caudatum) was “Active”. The Activity (Giardia muris) was “Active”.
With `CCOC(=O)c1sc2nc(CCSc3nc4cc(Cl)ccc4[nH]3)[nH]c(=O)c2c1C` the Efficacy (Trichinella spiralis [1]) was 0%, the Efficacy (Trichinella spiralis [2]) was 5.09% and the Activity (Paramecium caudatum) was “Active”. For the same compound, the Activity (Giardia muris) was “Active”.
